Measurements from different studies.
Each line is one published result; the experiments were not run side by side.
Cell line: HepG2
Effect on: cell growth or viability

| SMILES | assay | setting | endpoint | value |
| --- | --- | --- | --- | --- |
| Cc1cc(=O)oc2ccc(-c3cc(-c4ccc(Br)cc4)nc(N)n3)c(O)c12 | MTT | 8 µg/mL, 72 h | inhibition | 0% |
| Fc1ccc(-c2nc3ccccc3n2Cc2ccccc2)cc1 | MTT |  | IC50 | 45.9 µM |
| COc1ccc(NC(=O)c2c(Nc3ccccc3)sc(C#N)c2NC(=O)CNc2ccc(O)cc2)cc1 | SRB | 10 nM, 48 h | viability | 92.1% |
| Cc1cc(=O)oc2ccc(-c3cc(-c4ccc(Cl)cc4)nc(N)n3)c(O)c12 | MTT | 2 µg/mL, 72 h | inhibition | 16% |
| COc1ccc(NC(=O)c2c(Nc3ccccc3)sc(C(=O)NN=Cc3cc(OC)c(OC)c(OC)c3)c2NC(C)=O)cc1 | SRB | 10 µM, 48 h | viability | 42.9% |
| Cc1ccc2nc(-c3ccco3)n(Cc3ccccc3)c2c1 | MTT |  | IC50 | 55.5 µM |
| O=C(N/N=C/CN1CCCCC1)Nc1cc2c(Nc3ccc(F)c(Cl)c3)ncnc2cc1O[C@H]1CCOC1 | MTT | 72 h | IC50 | 0.42 µM |
| Cc1cc(Nc2ccc(C(=O)N/N=C/c3cc4ccccc4[nH]3)cc2)c2cccc(O)c2n1 | MTT | 20 µM | inhibition | 54.1% |
| CCn1cc(-c2ccccn2)c(=O)c2cc(F)c(N3CCC(C)CC3)cc21 | ATP luminescence | 48 h | EC50 | > 40 µM |
| CCOC(=O)c1ccc(N2C(N)=C(C#N)C3(C(=O)Nc4ccccc43)C(C#N)=C2O)cc1 (stereo not drawn) | MTT | 12.5 µM, 24 h | viability | 37.7% |
| O=C(CN1C(=O)/C(=C/C2CC2)SC1=S)Nc1ccccc1 | MTT | 10 µM | inhibition | 11% |
| Cc1cc(=O)oc2ccc(-c3cc(-c4cccc(Cl)c4)nc(N)n3)c(O)c12 | MTT | 128 µg/mL, 72 h | inhibition | 31% |
| CCn1cc(-c2nc(C)no2)c(=O)c2cc(F)c(N3CCC(c4ccccc4)CC3)cc21 | ATP luminescence | 48 h | EC50 | > 40 µM |
| COc1ccc(NCC(=O)Nc2c(C#N)sc(Nc3ccccc3)c2C(=O)Nc2ccc(OC)cc2)cc1 | SRB | 1 µM, 48 h | viability | 71.6% |
| CCn1cc(-c2nc(C)no2)c(=O)c2cc(F)c(N3CCN(C)CC3)cc21 | ATP luminescence | 48 h | EC50 | > 40 µM |
| Cc1ccc(-c2cc(-c3ccc4oc(=O)cc(C)c4c3O)nc(N)n2)cc1 | MTT | 8 µg/mL, 72 h | inhibition | 0% |
| COc1cccc2c1C(=O)c1c(O)c3c(c(O)c1C2=O)C[C@@](O)(C(=O)CO)C[C@@H]3O[C@H]1C[C@H](N)[C@H](O)[C@H](C)O1 | MTT | 48 h | IC50 | 0.12 µg/mL |
| COc1ccc(NC(=O)c2c(Nc3ccccc3)sc(C(=O)NN=Cc3ccccc3)c2NC(C)=O)cc1 | SRB | 0.1 µM, 48 h | viability | 78.1% |
| COc1ccc(-c2cc(-c3ccc4oc(=O)cc(C)c4c3O)nc(N)n2)cc1 | MTT | 8 µg/mL, 72 h | inhibition | 0% |
| O=C(CN1C(=O)/C(=C/c2ccccc2O)SC1=S)Nc1ccccc1 | MTT | 10 µM | inhibition | 26.4% |
| CC(=O)Nc1cccc(-n2c(=O)n(C3CC3)c(=O)c3c(Nc4ccc(I)cc4F)n(C)c(=O)c(C)c32)c1 | resazurin | 780 pM, 72 h | viability | 99.5% |
| CCOC(=O)c1ccc(NC(=O)C2=C3C(=Nc4ccccc43)NC2=O)cc1 | MTT | 25 µM, 24 h | viability | 56.3% |
| O=C(N/N=C/c1cccn1CCCN1CCCC1)Nc1cc2c(Nc3ccc(F)c(Cl)c3)ncnc2cc1O[C@H]1CCOC1 | MTT | 72 h | IC50 | 0.67 µM |
| COc1ccc(NC(=O)c2c(Nc3ccccc3)sc(C(=O)NN=Cc3ccc(Cl)cc3)c2NC(C)=O)cc1 | SRB | 100 µM, 48 h | viability | 52.6% |

| SMILES | assay | setting | endpoint | value |
| --- | --- | --- | --- | --- |
| Cc1cc(=O)oc2ccc(-c3cc(-c4ccccc4)nc(N)n3)c(O)c12 | MTT | 8 µg/mL, 72 h | inhibition | 0% |
| CSc1ccc(-c2nc3ccccc3[nH]2)cc1 | MTT | 48 h | IC50 | 40.1 µM |
| CCOC(=O)c1ccc(-n2c(-c3ccc(C)cc3)cc(-c3ccc(O)cc3)c(C#N)c2=O)cc1 | MTT | 1.56 µM, 24 h | viability | 100% |
| COc1ccc(/C=C2\SC(=S)N(CC(=O)Nc3ccccc3)C2=O)cc1 | MTT | 10 µM | inhibition | 13.6% |
| CCOC(=O)c1ccc(-n2c(C)cc(/C=C/c3ccc(OCC)cc3)c(C#N)c2=O)cc1 | MTT | 100 µM, 24 h | viability | 40.7% |
| CCn1cc(-c2nc(C)no2)c(=O)c2cc(F)c(N3CCC(C(C)C)CC3)cc21 | ATP luminescence | 48 h | EC50 | > 40 µM |
| CCOC(=O)c1ccc(-n2c(N)c(C#N)c(CC#N)c(C#N)c2=O)cc1 | MTT | 1.56 µM, 24 h | viability | 100% |
| CC(=O)O[C@H]1C(=O)[C@@]2(C)[C@H]([C@H](OC(=O)c3ccccc3)[C@]3(O)C[C@H](OC(=O)[C@H](O)[C@@H](NC(=O)c4ccccc4)c4ccccc4)C(C)=C1C3(C)C)[C@]1(OC(C)=O)CO[C@@H]1C[C@@H]2O | MTT |  | IC50 | 4.75 µM |
| CC(=O)Oc1ccc(/C=N/NC(=O)c2ccc(Nc3cc(C)nc4c(O)cccc34)cc2)cc1 | MTT | 20 µM | inhibition | 56.7% |
| CSc1ccc(-c2nc3ccc(C)cc3n2Cc2ccccc2)cc1 | MTT |  | IC50 | 17.7 µM |
| CCn1cc(-c2nc(C)no2)c(=O)c2cc(F)c(N3CCC(CN4CCOCC4)CC3)cc21 | ATP luminescence | 48 h | EC50 | > 40 µM |
| CC(C)(CO)Cn1nc(-c2ccc3nc(OC4CC4)ccc3c2)c2c(N)ncnc21 |  |  | GI50 | > 10 µM |
| O=[N+]([O-])c1ccc(-c2nc3ccccc3n2Cc2ccccc2)cc1 | MTT |  | IC50 | 7.8 µM |
| COc1cc2ncnc(Nc3ccc(F)c(Cl)c3)c2cc1NC(=O)N/N=C/CN(C)C | MTT | 72 h | IC50 | 2.08 µM |
| CCOC(=O)c1ccc(-n2c(C)cc(C)c(C#N)c2=O)cc1 | MTT | 25 µM, 24 h | viability | 64.7% |
| C=CCn1c(-c2ccc(Cl)cc2)nc2ccc(C)cc21 | MTT |  | IC50 | 38.8 µM |
| COc1ccc(NC(=O)c2c(Nc3ccccc3)sc(C#N)c2NC(=O)CNc2ccccc2[N+](=O)[O-])cc1 | SRB | 10 nM, 48 h | viability | 92.5% |
| c1cncc(-c2nc3ccccc3[nH]2)c1 | MTT | 48 h | IC50 | 70.6 µM |
| COc1cccc(/C=C2\SC(=S)N(CC(=O)Nc3ccccc3)C2=O)c1 | MTT | 10 µM | inhibition | 13.9% |
| CCn1cc(-c2nc(C)no2)c(=O)c2cc(F)c(N3CCCC(C)C3)cc21 (stereo not drawn) | ATP luminescence | 48 h | EC50 | > 40 µM |
| COc1ccc(NC(=O)c2c(Nc3ccccc3)sc(C#N)c2NC(=O)CNc2ccccc2Cl)cc1 | SRB | 10 µM, 48 h | viability | 79.2% |
| CC(C)c1ccc(/C=C2\SC(=S)N(CC(=O)Nc3ccccc3)C2=O)cc1 | MTT | 10 µM | inhibition | 17.5% |
| COc1ccc(C=NNC(=O)c2sc(Nc3ccccc3)c(C(=O)Nc3ccc(OC)cc3)c2NC(C)=O)cc1 | SRB | 1 nM, 48 h | viability | 102% |
| O=C(CN1C(=O)/C(=C/c2cccc(O)c2)SC1=S)Nc1ccccc1 | MTT | 10 µM | inhibition | 5.11% |
